Reference: ChEMBL document CHEMBL1132611, “Novel, potent, and selective phosphodiesterase-4 inhibitors as antiasthmatic agents: synthesis and biological activities of a series of 1-pyridylnaphthalene derivatives” (J Med Chem, 1999)
Where “and” joins values, the source holds several entries; their conditions need not be identical. Identical values can stand only once.

How the values were obtained:
Phosphodiesterase 1 = Phosphodiesterase 1 (Homo sapiens, UniProt P54750+Q01064+Q14123); assay: Inhibition of Phosphodiesterase 1 of guinea pig cardiac ventricle; type: protein assay, Cavia porcellus; conditions: target entry is the homologue from another species
How it was run: (§1)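 PDE1, 2 and 3 came from guinea pig cardiac ventricle and PDE4 and 5 from lung, separated by Resource-Q anion exchange on a sodium acetate gradient at pH 6.5. Assays used 1.0 µM [3H]cAMP or [3H]cGMP in 50 mM Tris-HCl pH 8.0, 5 mM MgCl2 and 4 mM 2-mercaptoethanol, for 30 min at 30 °C. Substrate hydrolysis was kept at or below 20%. Triplicates were run at 3–4 inhibitor levels, and IC50 was read graphically.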

Phosphodiesterase 3 = Phosphodiesterase 3 (Homo sapiens, UniProt Q14432+Q13370); assay: In vitro inhibition of Phosphodiesterase 3 activity from guinea pig cardiac ventricle; type: protein assay, Cavia porcellus; conditions: target entry is the homologue from another species; how it was run: as §1
[1] = target: cGMP-dependent 3',5'-cyclic phosphodiesterase (Homo sapiens, UniProt O00408); assay: Inhibition of guinea pig cardiac ventricle Phosphodiesterase 2; design: species or system Cavia porcellus; conditions: target entry is the homologue from another species; how it was run: as §1
cGMP-dependent 3',5'-cyclic phosphodiesterase, sequence (O00408 whole entry): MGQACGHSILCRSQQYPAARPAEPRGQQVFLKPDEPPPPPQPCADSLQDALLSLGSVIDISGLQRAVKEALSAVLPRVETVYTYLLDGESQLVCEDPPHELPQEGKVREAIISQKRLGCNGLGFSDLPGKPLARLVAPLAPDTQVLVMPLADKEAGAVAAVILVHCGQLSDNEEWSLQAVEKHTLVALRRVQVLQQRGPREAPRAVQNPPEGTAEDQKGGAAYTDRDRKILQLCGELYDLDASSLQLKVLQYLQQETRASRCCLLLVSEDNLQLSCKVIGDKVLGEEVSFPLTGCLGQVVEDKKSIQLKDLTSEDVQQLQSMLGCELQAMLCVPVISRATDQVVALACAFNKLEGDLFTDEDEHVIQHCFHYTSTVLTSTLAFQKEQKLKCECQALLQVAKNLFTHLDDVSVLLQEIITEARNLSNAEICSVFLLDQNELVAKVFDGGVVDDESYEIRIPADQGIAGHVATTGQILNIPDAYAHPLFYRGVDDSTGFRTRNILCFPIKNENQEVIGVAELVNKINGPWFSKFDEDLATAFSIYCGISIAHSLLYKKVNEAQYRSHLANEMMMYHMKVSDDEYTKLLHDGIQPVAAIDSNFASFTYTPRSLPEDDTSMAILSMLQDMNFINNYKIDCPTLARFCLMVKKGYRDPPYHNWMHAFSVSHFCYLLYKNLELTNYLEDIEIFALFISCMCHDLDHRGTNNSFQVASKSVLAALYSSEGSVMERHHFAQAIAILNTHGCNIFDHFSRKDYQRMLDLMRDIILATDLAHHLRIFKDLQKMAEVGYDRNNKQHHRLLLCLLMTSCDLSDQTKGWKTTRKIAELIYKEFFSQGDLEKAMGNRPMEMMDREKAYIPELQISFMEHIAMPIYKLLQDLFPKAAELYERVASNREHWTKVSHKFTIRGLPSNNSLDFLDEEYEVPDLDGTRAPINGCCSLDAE

Cavia porcellus [2] = assay: Inhibition of antigen-induced bronchoconstriction in guinea pigs 0.1 mg/kg intravenous dose; type: functional
How it was run: (§2)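 Male Hartley guinea pigs were passively sensitised with iv rabbit anti-ovalbumin antiserum and challenged with ovalbumin 30 µg/kg iv 20–28 h later. Animals were under α-chloralose anaesthesia, ventilated, and paralysed with gallamine. Overflow volume was measured by Konzett–Rössler and expressed as a percentage of the maximum. Compound was given iv 2 min before challenge. ED50 came from the dose–inhibition curve with 95% confidence limits.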

Cavia porcellus [3] = assay: Change in guinea pig heart rate at 0.1 mg/kg intravenous dose; type: functional
Cavia porcellus [4] = assay: Inhibition of antigen-induced bronchoconstriction in guinea pigs 0.3 mg/kg intravenous dose; type: functional; how it was run: as §2
Phosphodiesterase 4 [5] = target: T1, Phosphodiesterase 4 (Homo sapiens, UniProt P27815+Q08499+Q07343+Q08493); assay: In vitro inhibition of Phosphodiesterase 4 from guinea pig lung; type: protein assay, Cavia porcellus; conditions: target entry is the homologue from another species
Cavia porcellus [6] = species: Cavia porcellus; assay: Inhibition of antigen-induced bronchoconstriction in guinea pigs (95% confidence); type: functional; how it was run: as §2
Cavia porcellus [7] = assay: Change in guinea pig heart rate at 0.03 mg/kg intravenous dose; type: functional
Cavia porcellus [8] = assay: Inhibition of antigen-induced bronchoconstriction in guinea pigs at 0.03 mg/kg intravenous dose; type: functional; how it was run: as §2
Phosphodiesterase 4 [9] = target: T1, Phosphodiesterase 4; assay: (§3) Displacement of [3H]- rolipram binding to guinea pig brain; type: tissue-based, Cavia porcellus; conditions: target entry is the homologue from another species
How it was run: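 Guinea pig brain membranes were made by homogenising in 20 mM Tris-HCl pH 7.4 with 2 mM MgCl2 and 0.1 mM DTT, spun at 45000g, washed and stored at -80 °C. Competition used 3 nM [3H]-(±)-rolipram at 30 °C for 60 min in 25 mM Tris-HCl pH 7.4, 5 mM MgCl2 and 0.05 mM 5'-AMP. Bound ligand was separated by filtration and counted by scintillation.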

Cavia porcellus [10] = species: Cavia porcellus; assay: Inhibition of histamine-induced bronchoconstriction in guinea pigs (95% confidence); type: functional
How it was run: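 Guinea pigs received intraduodenal compound, and bronchoconstriction was induced with histamine dihydrochloride 2 µg/kg iv. Pulmonary inflation pressure was recorded in ventilated, gallamine-paralysed animals. ED50 was taken from the dose–inhibition curve using at least three doses, with 95% confidence limits.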

Cavia porcellus [11] = assay: Change in guinea pig heart rate at 0.3 mg/kg intravenous dose; type: functional
Phosphodiesterase 4 [12] = target: T1, Phosphodiesterase 4; assay: Emetic effect in ferrets at peroral 30 mg/kg dose; type: functional, organism-based; design: dose 30 mg/kg; conditions: Mustela putorius furo; target entry is the homologue from another species
Canis familiaris [13] = assay: Emetic effect in dog at 1 mg/kg dose, iv; type: functional, Canis lupus familiaris
Phosphodiesterase 4 [14] = target: T1, Phosphodiesterase 4; assay: Inhibition of guinea pig lung Phosphodiesterase 4; type: protein assay, Cavia porcellus; conditions: target entry is the homologue from another species; how it was run: as §1
Phosphodiesterase 4 [15] = target: T1, Phosphodiesterase 4; assay: Emetic effect in ferrets at peroral 10 mg/kg; type: functional, organism-based; design: dose 10 mg/kg; conditions: Mustela putorius furo; target entry is the homologue from another species
Canis familiaris [16] = assay: Emetic effect in dog at 0.3 mg/kg dose, iv; type: functional, Canis lupus familiaris
Cavia porcellus [17] = assay: Inhibition of antigen-induced bronchoconstriction in guinea pigs at 1 mg/kg intravenous dose; type: functional; how it was run: as §2
Phosphodiesterase 4 [18] = target: T1, Phosphodiesterase 4; assay: as §3; type: tissue-based, Cavia porcellus; conditions: target entry is the homologue from another species; remark: listed apart in the source
Phosphodiesterase 4 [19] = target: T1, Phosphodiesterase 4; assay: Emetic effect in ferrets at peroral 100 mg/kg dose; type: functional, organism-based; design: dose 100 mg/kg; conditions: Mustela putorius furo; target entry is the homologue from another species
Cavia porcellus [20] = assay: Inhibition of antigen-induced bronchoconstriction in guinea pigs 3 mg/kg intravenous dose; type: functional; how it was run: as §2
Cavia porcellus [21] = assay: Change in guinea pig heart rate at 3 mg/kg intravenous dose; type: functional
Cavia porcellus [22] = assay: Change in guinea pig heart rate at 1 mg/kg intravenous dose; type: functional

| Structure (SMILES) | IC50 (Phosphodiesterase 1) [µM] | IC50 (Phosphodiesterase 3) [nM] | Reduction (Cavia porcellus [2]) [%] | IC50 (Phosphodiesterase 4 [5]) [nM] | ED50 (Cavia porcellus [6]) [mg/kg] | other results |
| --- | --- | --- | --- | --- | --- | --- |
| COc1ccc(C2CNC(=O)C2)cc1OC1CCCC1 (racemic) [ROLIPRAM] | > 100 | > 300000 |  |  |  | IC50 [1]: > 100000 nM |
| CCOc1cc2cc(CO)c(CO)c(-c3ccnc(-n4nc(-c5cccnc5)c5ccccc5c4=O)c3)c2cc1OC.Cl | 20 | 34 | 23 | 0.9 | 0.17 | Heart rate (Cavia porcellus [3]; 0.1 mg/kg): 7 delta beats min-1 and 18 delta beats min-1; Reduction (Cavia porcellus [4]): 77% |
| COc1cc2cc(CO)c(CO)c(-c3ccc(-n4nc(-c5cccnc5)c5ccccc5c4=O)nc3)c2cc1OC.Cl | > 100 | 80000 |  | 40 |  |  |
| CCOc1cc2cc(CO)c(CO)c(-c3ccnc(-n4nc(-c5cccnc5)c5ccccc5c4=O)c3)c2cc1OCC.Cl [T-2585.HCL] | 10 | 1800 | 57 |  | 0.063 | Heart rate (Cavia porcellus [7]): 4 delta beats min-1; Reduction (Cavia porcellus [8]): 37%; Ki (Phosphodiesterase 4 [9]): 2.6 nM; ED50 (Cavia porcellus [10]): 0.033 mg/kg; Heart rate (Cavia porcellus [3]): 3 delta beats min-1; Reduction (Cavia porcellus [4]): 84%; Heart rate (Cavia porcellus [11]): 2 delta beats min-1; Emesis (vomiting/tested) (Phosphodiesterase 4 [12]): 4; Emesis (Canis familiaris [13]): 4 vomiting/tested; IC50 [1]: 1300 nM; IC50 (Phosphodiesterase 4 [14]): 0.13 nM; Emesis (vomiting/tested) (Phosphodiesterase 4 [15]): 4; Emesis (Canis familiaris [16]): 8 vomiting/tested |
| CCOc1cc2c(-c3ccnc(-n4nc(-c5cccnc5)c5ccccc5c4=O)c3)c(CO)c(CO)cc2cc1OC.Cl | 3 | 490 | 39 | 0.16 | 0.18 | Heart rate (Cavia porcellus [3]): 3 delta beats min-1; Reduction (Cavia porcellus [4]): 69%; Heart rate (Cavia porcellus [11]): 7 delta beats min-1 |
| COc1cc2cc(CO)c(CO)c(-c3ccnc(-n4c(=O)ccc5ccccc54)c3)c2cc1OC | 2 | 330 | 68 | 2.8 | 0.12 | Reduction (Cavia porcellus [8]): -11%; ED50 (Cavia porcellus [10]): 0.4 mg/kg; Reduction (Cavia porcellus [17]): 86%; Ki (Phosphodiesterase 4 [18]): 6.2 nM; Emesis (vomiting/tested) (Phosphodiesterase 4 [19]): 4; Reduction (Cavia porcellus [20]): 90% |
| COc1cc2ccc(CO)c(-c3ccnc(-n4nc(-c5cccnc5)c5ccccc5c4=O)c3)c2cc1OC.Cl |  | 700 |  | 31 |  |  |
| COc1cc2cc(CO)c(CO)c(-c3ccnc(-n4c(=O)c5ccccc5c5ccccc54)c3)c2cc1OC |  | 41 |  | 0.2 | 1.2 | Reduction (Cavia porcellus [17]): 38%; Heart rate (Cavia porcellus [21]): 15 delta beats min-1; Reduction (Cavia porcellus [20]): 91%; Heart rate (Cavia porcellus [22]): 18 delta beats min-1 |
| COC(=O)c1cc2cc(OC)c(OC)cc2c(-c2ccnc(-n3nc(-c4cccnc4)c4ccccc4c3=O)c2)c1C(=O)OC.Cl |  | 29000 |  | 150 |  |  |
| Cl.O=c1c2ccccc2c(-c2cccnc2)nn1-c1cc(-c2c(CO)c(CO)cc3ccccc23)ccn1 | > 100 | 50000 |  | 5000 |  |  |
| COc1cc2cc(CO)c(CO)c(-c3cccc(-n4nc(-c5cccnc5)c5ccccc5c4=O)n3)c2cc1OC.Cl |  | 5600 |  | 15 |  |  |
